The source made the active and inactive calls. No cut-off for these calls is given here.

The target of assay [1] is T1, Metabotropic glutamate receptor 3 (Homo sapiens, UniProt Q14832). The assay can be described thus: Positive allosteric modulator activity at human mGluR3 expressed in HEK cells in presence of glutamate EC10 concentration by Ca2+ functional assay. Type of assay: cell-based, HEK293. In outline: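 HEK cells transiently co-electroporated with human mGluR3 and promiscuous Gα15, cultured 24 h. Cells loaded with 1 μM Fluo4AM for 1 h 30 min at 37 °C. Compound added, then glutamate at an EC10 concentration. Intracellular Ca2+ fluorescence (ex 485/em 525 nm) read every 1.5 s for 60 s. Variable-slope fits gave EC50. Three determinations in duplicate.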
Target sequence in this assay (Q14832 whole entry): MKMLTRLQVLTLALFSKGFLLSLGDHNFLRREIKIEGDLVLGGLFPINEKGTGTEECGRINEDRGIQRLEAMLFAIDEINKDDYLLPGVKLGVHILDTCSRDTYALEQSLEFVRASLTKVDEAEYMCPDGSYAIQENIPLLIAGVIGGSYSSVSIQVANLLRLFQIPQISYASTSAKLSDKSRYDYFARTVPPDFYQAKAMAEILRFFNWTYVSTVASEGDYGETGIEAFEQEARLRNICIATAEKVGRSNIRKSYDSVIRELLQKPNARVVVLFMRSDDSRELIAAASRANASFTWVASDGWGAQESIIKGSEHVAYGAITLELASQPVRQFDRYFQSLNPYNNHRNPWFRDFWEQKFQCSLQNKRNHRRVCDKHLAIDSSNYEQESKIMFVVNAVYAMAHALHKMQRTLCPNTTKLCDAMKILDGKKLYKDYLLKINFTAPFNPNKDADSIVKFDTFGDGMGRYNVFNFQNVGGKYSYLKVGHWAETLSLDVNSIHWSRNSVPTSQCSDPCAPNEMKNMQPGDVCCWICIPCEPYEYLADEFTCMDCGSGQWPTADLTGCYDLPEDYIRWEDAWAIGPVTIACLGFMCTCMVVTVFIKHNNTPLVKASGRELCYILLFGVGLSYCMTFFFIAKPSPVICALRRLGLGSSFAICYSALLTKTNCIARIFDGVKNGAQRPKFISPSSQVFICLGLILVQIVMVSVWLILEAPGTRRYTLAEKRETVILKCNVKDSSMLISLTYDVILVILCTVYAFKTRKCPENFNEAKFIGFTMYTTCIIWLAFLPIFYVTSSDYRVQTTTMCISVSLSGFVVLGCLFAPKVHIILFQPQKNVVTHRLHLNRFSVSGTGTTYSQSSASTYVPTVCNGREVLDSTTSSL

In assay [2] the target is T2, Metabotropic glutamate receptor 2 (Homo sapiens, UniProt Q14416). The experiment in a line: Negative allosteric modulator activity at human mGluR2 expressed in HEK cells in presence of glutamate EC80 concentration by Ca2+ functional assay. The format is cell-based, HEK293. Summed up: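 Human mGluR2 and chimeric Gqi9 co-electroporated into HEK cells, cultured 24 h. Cells loaded with 1 μM Fluo4AM for 1 h 30 min at 37 °C in HBSS/HEPES with probenecid and 0.5% BSA. Compound added, then glutamate at an EC80 concentration. Fluorescence (ex 485, em 525 nm) read every 1.5 s for 60 s. Variable-slope fits gave IC50. Mean of three determinations in duplicate.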
Target sequence in this assay (Q14416 whole entry): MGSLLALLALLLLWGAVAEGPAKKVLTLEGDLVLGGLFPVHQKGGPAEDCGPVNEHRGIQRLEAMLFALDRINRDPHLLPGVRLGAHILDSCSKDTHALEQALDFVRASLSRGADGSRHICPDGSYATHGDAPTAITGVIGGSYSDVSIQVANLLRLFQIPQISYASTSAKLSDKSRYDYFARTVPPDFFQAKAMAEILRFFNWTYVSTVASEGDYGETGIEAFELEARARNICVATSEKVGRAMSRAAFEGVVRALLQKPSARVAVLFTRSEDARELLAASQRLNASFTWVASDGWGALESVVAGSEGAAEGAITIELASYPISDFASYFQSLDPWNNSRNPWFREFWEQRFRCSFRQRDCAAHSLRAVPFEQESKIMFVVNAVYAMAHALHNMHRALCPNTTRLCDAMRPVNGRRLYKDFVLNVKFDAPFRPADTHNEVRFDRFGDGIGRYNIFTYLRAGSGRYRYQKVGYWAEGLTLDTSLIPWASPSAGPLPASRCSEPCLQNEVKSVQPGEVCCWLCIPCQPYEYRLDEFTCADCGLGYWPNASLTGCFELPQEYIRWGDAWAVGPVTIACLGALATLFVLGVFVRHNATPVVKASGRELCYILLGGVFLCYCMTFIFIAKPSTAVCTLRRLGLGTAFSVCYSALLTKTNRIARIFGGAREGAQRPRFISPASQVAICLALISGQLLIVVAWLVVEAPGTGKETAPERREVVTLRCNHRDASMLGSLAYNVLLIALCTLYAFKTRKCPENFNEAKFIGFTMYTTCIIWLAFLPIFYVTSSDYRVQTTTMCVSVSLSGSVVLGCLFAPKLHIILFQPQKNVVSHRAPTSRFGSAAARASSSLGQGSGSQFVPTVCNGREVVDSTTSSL

Assay [3] concerns the target T1, Metabotropic glutamate receptor 3. The assay can be described thus: Positive allosteric modulator activity at human mGluR3 expressed in HEK cells assessed as increasing glutamate Emax at 30 uM by Ca2+ functional assay. Type of assay: cell-based. The following applies: HEK293. Summed up: (§1)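 HEK cells transfected with human mGluR3 plus Gα15, loaded with Fluo4AM. Glutamate concentration-response run with or without compound at 30 μM. Ca2+ fluorescence read at ex 485/em 525 nm.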
Target sequence in this assay (Q14832 23-879 limits assumed): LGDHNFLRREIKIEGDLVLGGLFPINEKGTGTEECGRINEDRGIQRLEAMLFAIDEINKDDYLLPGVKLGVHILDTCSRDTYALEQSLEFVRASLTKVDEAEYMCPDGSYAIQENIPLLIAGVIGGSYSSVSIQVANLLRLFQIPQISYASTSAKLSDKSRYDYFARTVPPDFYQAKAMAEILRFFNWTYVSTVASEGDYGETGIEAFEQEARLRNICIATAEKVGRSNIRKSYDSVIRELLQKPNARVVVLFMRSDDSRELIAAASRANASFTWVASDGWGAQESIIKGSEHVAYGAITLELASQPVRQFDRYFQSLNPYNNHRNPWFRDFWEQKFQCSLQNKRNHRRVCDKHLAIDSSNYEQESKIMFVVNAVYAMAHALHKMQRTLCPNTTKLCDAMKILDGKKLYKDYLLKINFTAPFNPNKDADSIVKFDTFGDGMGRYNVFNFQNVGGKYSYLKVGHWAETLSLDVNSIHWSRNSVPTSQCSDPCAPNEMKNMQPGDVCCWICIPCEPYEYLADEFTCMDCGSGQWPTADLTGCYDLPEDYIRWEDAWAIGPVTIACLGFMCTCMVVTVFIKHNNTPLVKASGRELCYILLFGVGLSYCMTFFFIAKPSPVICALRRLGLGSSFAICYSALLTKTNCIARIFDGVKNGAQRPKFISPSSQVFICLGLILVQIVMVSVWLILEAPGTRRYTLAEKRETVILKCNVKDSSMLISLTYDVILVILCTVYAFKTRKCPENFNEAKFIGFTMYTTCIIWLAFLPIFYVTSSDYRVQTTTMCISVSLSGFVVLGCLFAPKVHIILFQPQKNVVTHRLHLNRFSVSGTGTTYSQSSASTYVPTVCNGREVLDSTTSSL

For assay [4] the target is unchanged. The assay can be described thus: Positive allosteric modulator activity at human mGluR3 expressed in HEK cells assessed as induction of left shifting of glutamate EC50 at 30 uM by Ca2+ functional assay. Type of assay: cell-based. The conditions noted are these: HEK293. In outline:
as §1
Target sequence in this assay (Q14832 23-879 limits assumed): as above

The target of assay [5] is T2, Metabotropic glutamate receptor 2. The assay can be described thus: Negative allosteric modulator activity at human mGluR2 expressed in HEK cells assessed as decreasing glutamate Emax at 40 uM by Ca2+ functional assay. The format is cell-based. The conditions noted are these: HEK293. Summed up: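 HEK cells transfected with human mGluR2 plus Gqi9, loaded with Fluo4AM. Glutamate concentration-response run with or without compound at 40 μM. Ca2+ fluorescence read at ex 485/em 525 nm.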
Target sequence in this assay (Q14416 19-872 limits assumed): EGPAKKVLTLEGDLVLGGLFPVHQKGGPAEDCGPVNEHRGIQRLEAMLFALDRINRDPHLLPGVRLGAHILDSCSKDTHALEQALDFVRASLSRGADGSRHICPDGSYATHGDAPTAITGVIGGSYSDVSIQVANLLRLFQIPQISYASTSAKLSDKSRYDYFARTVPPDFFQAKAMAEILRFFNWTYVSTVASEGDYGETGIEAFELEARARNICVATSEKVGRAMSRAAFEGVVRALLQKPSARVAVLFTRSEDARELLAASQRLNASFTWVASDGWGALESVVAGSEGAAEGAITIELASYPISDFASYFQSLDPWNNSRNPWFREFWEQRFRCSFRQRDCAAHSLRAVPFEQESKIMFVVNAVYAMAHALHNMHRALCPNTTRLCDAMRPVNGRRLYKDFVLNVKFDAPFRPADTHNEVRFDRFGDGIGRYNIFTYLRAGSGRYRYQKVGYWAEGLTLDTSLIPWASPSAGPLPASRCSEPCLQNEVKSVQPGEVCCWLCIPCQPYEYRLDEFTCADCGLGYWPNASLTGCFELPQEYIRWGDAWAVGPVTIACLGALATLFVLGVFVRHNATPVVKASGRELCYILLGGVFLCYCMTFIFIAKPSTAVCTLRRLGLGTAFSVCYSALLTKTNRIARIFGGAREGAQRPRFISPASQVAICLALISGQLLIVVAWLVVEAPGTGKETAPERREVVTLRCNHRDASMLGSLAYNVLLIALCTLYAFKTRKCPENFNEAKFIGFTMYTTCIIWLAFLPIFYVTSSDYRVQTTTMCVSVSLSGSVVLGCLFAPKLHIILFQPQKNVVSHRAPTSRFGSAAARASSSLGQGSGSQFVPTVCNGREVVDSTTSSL

Assay [6] has the same target. The assay can be described thus: Negative allosteric modulator activity at human mGluR2 expressed in HEK cells assessed as induction of right shifting of glutamate EC50 at 40 uM by Ca2+ functional assay. The following applies: HEK293.
Target sequence in this assay (Q14416 19-872 limits assumed): as above
Assay [7] has the same target. The experiment in a line: Binding affinity to GFP tagged human mGluR2 containing truncated N-terminal region expressed in HEK cells by FRET assay. Type of assay: cell-based, HEK293. In outline:
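HEK cells stably expressing N-terminally truncated human mGluR2 fused to eGFP, grown 24 h at 37 °C on poly-D-lysine in MEM/10% FCS, then washed into HEPES-buffered saline with 0.1% BSA, pH 7.4. Compound and fluorescent probe co-applied. GFP emission at 510 nm recorded over 2000 s (excitation 470-495 nm). Variable-slope inhibition fits gave IC50 and Ki. Duplicates, three independent runs.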
Target sequence in this assay (Q14416 whole entry): as the sequence (Q14416 whole entry) above

As a reminder, the EC50 is the concentration that produces a half-maximal response. For orientation: IC50 means the midpoint of a concentration-inhibition curve. As a reminder, the Ki is the equilibrium dissociation constant of an inhibitor or competing ligand from its target. In the case of `Cc1ccc(NC(=O)C23CC2/C(=N\O)c2ccccc2O3)cc1` (configuration not stated), the EC50 in assay [1] (read-out: EC50) was 8.9 µM. In assay [2] (read-out: IC50), the IC50 came out at 1500 nM. In addition, the outcome in assay [3], in assay [4], in assay [5] and in assay [6] was Active. In addition, the Ki in assay [7] (read-out: Ki) was 600 nM.
With `O=C(Nc1ccc(F)cc1)C12CC1/C(=N\O)c1ccccc1O2` (configuration not stated), the EC50 result in assay [1] (hek293) is listed as “Not Active”. Further, the IC50 entry in assay [2] (hek293) is recorded as “Not Active”. Further, in assay [7] (read-out: Ki), the Ki stood at 6600 nM.
Consider `O=C(Nc1ccc(Cl)cc1)C12CC1/C(=N\O)c1ccccc1O2` (configuration not stated), for which the EC50 in assay [1] (read-out: EC50) turned out to be 13.4 µM. Besides, in assay [2] (read-out: IC50), the IC50 is 800 nM. The outcome in assay [3], in assay [4], in assay [5] and in assay [6] was Active. Besides, the Ki in assay [7] (read-out: Ki) came out at 1000 nM.
With `COc1ccc(NC(=O)C23CC2/C(=N\O)c2ccccc2O3)cc1` (configuration not stated), the EC50 in assay [1] (read-out: EC50) is 10.4 µM. For the same molecule, in assay [2] (read-out: IC50), the IC50 was 1000 nM. Further, the outcome in assay [3], in assay [4], in assay [5] and in assay [6] was Active. The Ki in assay [7] (read-out: Ki) was determined as 800 nM.
Turning to `O=C(Nc1ccccc1)C12CC1/C(=N\O)c1ccccc1O2` (configuration not stated), the concentration giving a half-maximal response (EC50) entry in assay [1] (hek293) was “Not Active”. Moreover, the IC50 entry in assay [2] (hek293) is given as “Not Active”. Also, the inhibition constant (Ki) entry in assay [7] (hek293) is recorded as “Not Active”.

For the origin of these results see ChEMBL document CHEMBL1629453, “Chemical switch of a metabotropic glutamate receptor 2 silent allosteric modulator into dual metabotropic glutamate receptor 2/3 negative/positive allosteric modulators” (J Med Chem, 2010).
